Screening results: PubChem, several laboratories
In the library only some 8.8% were active in any assay of this set; here they are far more common.
S1P1 ag-PAM = activates or potentiates agonism at human S1P1 receptor. 0.57% of 56,000 active. P21453. activation, % at 9.5 µM. S1P1 CRE-bla cells, forskolin, beta-lactamase FRET, potentiator mode; S1P1 agonist co-added at EC20, 2 nM; 100% = saturating reference agonist, 0% = basal;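 active = activation above a cutoff set at the mean activation of all tested compounds plus 3 SD, cut at about 54% in these data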;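 also: forskolin at 4 µM as EC80 and the EC20 agonist is SEW2871; 100% = SEW2871 at its EC100 plus forskolin at EC80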
M1 antagonist = antagonists of rat M1 muscarinic receptor; AID 628; B-score at 10 µM; CHO-M1 cells, Fluo-4 calcium, ACh EC80 antagonist mode; stronger effect = lower value; 3.4% of 64,000 active;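 active = calcium fluorescence response, raw or row-and-column corrected B-score, differing from the plate sample mean either way at a set confidence level, mostly lower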
M1 agonist = agonists of M1 muscarinic receptor | CHO-M1 cells, Fluo-4 calcium fluorescence, agonist mode; stronger effect = higher value | 3% of 64,000 active | B-score at 10 µM;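 active = fluorescence rise, raw or as B-score row- and column-corrected plate score, outside the 99.7% band of its plate's samples, either direction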
S1P3 agonist = activates the human S1P3 receptor. activation, % at 4.5 µM. S1P3 NFAT-BLA reporter cells, agonism, FRET ratio; relative to 1 µM S1P, basal subtracted. AID 373. 0.1% of 60,000 active;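 active = activation above the screen-wide mean plus 3 SD, cut at about 4.5% in these data, passing the limit was not always enough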
Target sequence (Q99500 whole entry, looked up): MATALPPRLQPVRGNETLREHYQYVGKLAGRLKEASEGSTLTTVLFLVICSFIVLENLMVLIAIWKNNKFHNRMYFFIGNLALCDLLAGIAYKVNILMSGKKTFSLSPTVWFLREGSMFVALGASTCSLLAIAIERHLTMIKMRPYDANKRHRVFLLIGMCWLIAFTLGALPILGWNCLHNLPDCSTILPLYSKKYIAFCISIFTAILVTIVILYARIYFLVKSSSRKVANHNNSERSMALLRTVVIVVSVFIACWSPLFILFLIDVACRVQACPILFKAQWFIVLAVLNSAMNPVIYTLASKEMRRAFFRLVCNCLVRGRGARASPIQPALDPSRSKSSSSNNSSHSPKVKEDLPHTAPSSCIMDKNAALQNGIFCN
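Assay system: CHO cells stably expressing human S1P3, Gα16 and NFAT-β-lactamase reporter. Timing: overnight plating, 4 h compound 37 °C, 2 h substrate RT. Signal: β-lactamase FRET emission ratio 460/535 nm. Measure: percent activation versus median 1 µM S1P response, basal-subtracted, per plate. Repeats: primary screen single test, confirmation screen in triplicate.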
SF-1 act = activators of human nuclear receptor SF-1; CHO-K1 Gal4-SF-1 LBD luciferase reporter; % increase over DMSO SF-1-specific signal; activation, % at 10 µM; 1.9% of 65,000 active; AID 522;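 active = activation above the mean activation of all tested compounds plus 3 SD, cut at about 50% in these data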
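Material: CHO-K1 cells with Gal4–hSF-1 LBD chimera plus Gal4-driven luciferase / Input: 4,000 CHO-K1 cells per well / Incubation: compound exposure 20 h at 37 °C / Signal: luminescence read 15 min after SteadyLite luciferase reagent, after room-temperature equilibration / Read-out: percent activation versus DMSO / Benchmarks: DMSO negative control and −SF1 background wells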
RORA act = RORA (human) activation; CHO-K1 Gal4-RORA LBD luciferase reporter, luminescence; percent increase over mock-subtracted basal signal; activation, % at 10 µM; P35398; 1.5% of 65,000 active;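 active = activation above the mean of all tested compounds plus 3 SD, cut at about 49% in these data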;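 also: 0% = DMSO-treated RORA cells and 100% = added signal equal to DMSO minus mock-transfected cells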
M1 antag conf = M1 muscarinic receptor (rat) antagonism, confirmed; shares compounds with M1 antagonist; CHO-M1 cells, Fluo-4 calcium, ACh EC80 antagonism; stronger effect = lower value; calcium response (max-min fluorescence) at 10 µM; 43% of 1,700 active;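 active = calcium response below the same-plate mean of wells given acetylcholine alone at its 80%-effect dose, minus 3 SD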;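 also: raw fluorescence intensity difference in arbitrary instrument units and not normalized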
mGluR4 antag = acts on human mGluR4 in M1 antagonist selectivity test | fluorescence response (max-min) at 10 µM | CHO-mGluR4 calcium flux, Fluo-4 fluorescence, glutamate EC80; stronger effect = lower value | AID 678 | shares compounds with M1 antagonist | 0.9% of 1,700 active;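 active = fluorescence response below the plate's average for near-maximal glutamate wells, less 3 SD of those wells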;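 also: raw unnormalized fluorescence span taken in the window right after glutamate addition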
Numbers without * were called inactive; nt = no result given.

SMILES	S1P1 ag-PAM	M1 antagonist	M1 agonist	S1P3 agonist	SF-1 act	RORA act	M1 antag conf	mGluR4 antag
O=S(=O)(/N=S1/CC=CCN1S(=O)(=O)c1ccccc1)c1ccccc1 (stereo not given)	nt	-2.1*	-1.4	nt	-17	-8	666	243
COc1cccc(/C=N/n2c(C)nc3ccccc3c2=O)c1O	-7	-0.5	1.6	-1	-2	2	nt	nt
O=C1CC(N2CCN(c3ccc(S(=O)(=O)N4CCOCC4)cc3)CC2)C(=O)N1Cc1ccccc1 (stereo not given)	-12	-3.4*	0.26	0	2	-17	607*	186
O=C(O)C1C2C=CC(C2)C1C(=O)NCCc1cccc(Cl)c1 (stereo not given)	nt	0.42	-0.28	0	3	-7	nt	nt
COC(=O)CN(C(=O)CSc1nnc(-c2cccc(OC)c2)o1)c1ccc(OC)cc1	2	0.44	0.59	-1	-14	-8	nt	nt
CCOC(=O)CNC(=O)CSc1nnc(-c2ccco2)n1Cc1ccco1	nt	-0.084	0.24	nt	9	-13	nt	nt
OCCOCCn1c2ccccc2c2ccccc21	15	-0.034	0.78	-1	0	29	nt	nt
COc1ccccc1NC(=O)CN1CCC(n2nnc3cc(F)ccc32)CC1	-3	0.0082	-0.95	-1	6	0	nt	nt
COc1ccc(-c2nnc(SCc3nnc(-c4ccc(Cl)cc4)o3)n2-c2ccccc2)cc1	10	-0.0077	-1.5	-1	-1	22	nt	nt
COc1ccc(S(=O)(=O)NCc2ccc(C(=O)O)cc2)cc1	nt	0.27	1.7	nt	3	0	nt	nt
CCOc1cccc(OCCCCN2CCCCC2)c1	4	-3.1*	0.36	1	-7	-6	329*	214
NC(=O)C1CCN(C(=O)c2ccc(CS(=O)(=O)c3c(Cl)cccc3Cl)o2)CC1	0	0.72	0.62	0	5	24	nt	nt
Cc1cc(N2CCOCC2)nc2ccc(NC(=O)CCC(=O)N3CCCCC3)cc12	1	-2.6*	-0.0012	0	20	-14	524	170
COc1ccc(N2C(=O)CC(N3CCN(C4CCc5ccccc5C4)CC3)C2=O)cc1 (stereo not given)	nt	-2.3*	0.049	-1	-10	-5	435	223
CCn1c(SCC(=O)c2cc(OC)ccc2OC)nnc1C1CC1	-6	0.15	-0.78	0	-9	5	nt	nt
CSc1nc(SCC(=O)NCc2ccco2)c2c3c(sc2n1)CN(C)CC3	nt	-0.72	-0.57	nt	9	-2	nt	nt
COc1ccccc1-c1c(C#N)c(SCC(=O)N2CCCC2)nc(C)c1C(N)=O	nt	-0.16	0.024	nt	-9	-5	nt	nt
Cn1c(=O)c2c(nc(SCCN3CCCCC3)n2Cc2ccccc2)n(C)c1=O	16	-4.7*	-1.1	-1	-5	-6	246*	247
C=CCn1c(NCc2ccc(N(C)C)cc2)nc2ccccc21	nt	-2.3*	-0.97	0	21	39	584	220
COc1ccc2nc(NC(=O)CCn3cccc3)sc2c1	-2	-1.4	0.04	0	-2	12	nt	nt
CC12CCC(C(=O)N3CCN(c4ccccc4)CC3)(CC1=O)C2(C)C (stereo not given)	-8	-0.32	-0.45	-1	2	9	nt	nt
Oc1ccccc1-c1cc(-c2ccccc2Cl)[nH]n1	17	-0.76	-0.049	-1	20	-7	nt	nt
COc1cc(CO)cc(Br)c1OCc1cccnc1	-22	nt	nt	-1	0	23	nt	nt
CN(C)c1nc2c(c(=O)[nH]c(=O)n2C)n1Cc1ccccc1Br	0	-2.9*	0.18	-1	-1	8	678	242
